Source: ChEMBL document CHEMBL5236607, “Membrane-Active Cyclic Amphiphilic Peptides: Broad-Spectrum Antibacterial Activity Alone and in Combination with Antibiotics” (J Med Chem, 2022)
Peptide text beside a SMILES is read from it.

Key:
Format in all cases: functional
[1] = system: Escherichia coli; assay: Synergistic antibacterial activity against Escherichia coli ATCC 25922 fractional inhibitory concentration incubated for 24 hrs in presence of polymyxin B by checkerboard assay
Method in brief: (§1)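 Checkerboard assay in MH broth. Inoculum from an LB overnight culture set to 0.5 McFarland and diluted 1/150. […] Each agent was also titrated alone. Incubation 24 h at 37 °C. FIC = combination MIC/individual MIC; FICI = sum of the FICs. Triplicate.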

[2] = system: Klebsiella pneumoniae; assay: Synergistic antibacterial activity against Klebsiella pneumoniae ATCC BAA-1705 fractional inhibitory concentration index incubated for 24 hrs in presence of kanamycin by checkerboard assay; method in brief: as §1
[3] = system: Pseudomonas aeruginosa; assay: Synergistic antibacterial activity against Pseudomonas aeruginosa ATCC […] assessed as fractional inhibitory concentration incubated for 24 hrs in presence of clindamycin by checkerboard assay
[4] = system: Staphylococcus aureus; assay: Synergistic antibacterial activity against methicillin resistant Staphylococcus aureus ATCC BAA-1556 fractional inhibitory concentration index incubated for 24 hrs in presence of Ciprofloxacin by checkerboard assay
Method in brief: (§2)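 Checkerboard assay. Inoculum from an LB overnight culture at 0.5 McFarland, diluted 1/150 in MH media. […] Incubated 37 °C for 24 h. FICI = MIC combination/MIC alone summed over both agents. Triplicate.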

[5] = system: Staphylococcus aureus; assay: Synergistic antibacterial activity against methicillin resistant Staphylococcus aureus ATCC BAA-1556 incubated for 24 hrs in presence of tetracycline by checkerboard assay; method in brief: as §2
[6] = system: Klebsiella pneumoniae; assay: Synergistic antibacterial activity against Klebsiella pneumoniae ATCC BAA-1705 incubated for 24 hrs in presence of polymyxin B by checkerboard assay
[7] = system: Escherichia coli; assay: Synergistic antibacterial activity against Escherichia coli ATCC 25922 assessed as fractional inhibitory concentration index incubated for 24 hrs in presence of tetracycline by checkerboard assay; method in brief: as §1
[8] = system: Pseudomonas aeruginosa; assay: Synergistic antibacterial activity against Pseudomonas aeruginosa ATCC […] incubated for 24 hrs in presence of meropenem by checkerboard assay
[9] = system: Klebsiella pneumoniae; assay: Synergistic antibacterial activity against Klebsiella pneumoniae ATCC BAA-1705 fractional inhibitory concentration incubated for 24 hrs in presence of clindamycin by checkerboard assay; method in brief: as §1
[10] = system: Escherichia coli; assay: Synergistic antibacterial activity against Escherichia coli ATCC 25922 assessed as fractional inhibitory concentration incubated for 24 hrs in presence of clindamycin by checkerboard assay; method in brief: as §1
[11] = system: Pseudomonas aeruginosa; assay: Synergistic antibacterial activity against Pseudomonas aeruginosa ATCC […] assessed as fractional inhibitory concentration index incubated for 24 hrs in presence of clindamycin by checkerboard assay; method in brief: as §2
[12] = system: Pseudomonas aeruginosa; assay: Synergistic antibacterial activity against Pseudomonas aeruginosa ATCC […] fractional inhibitory concentration incubated for 24 hrs in presence of Ciprofloxacin by checkerboard assay
[13] = system: Staphylococcus aureus; assay: Synergistic antibacterial activity against methicillin resistant Staphylococcus aureus ATCC BAA-1556 fractional inhibitory concentration incubated for 24 hrs in presence of metronidazole by checkerboard assay; method in brief: as §2
[14] = system: Klebsiella pneumoniae; assay: Synergistic antibacterial activity against Klebsiella pneumoniae ATCC BAA-1705 fractional inhibitory concentration incubated for 24 hrs in presence of daptomycin by checkerboard assay; method in brief: as §1
[15] = system: Klebsiella pneumoniae; assay: Synergistic antibacterial activity against Klebsiella pneumoniae ATCC BAA-1705 assessed as fractional inhibitory concentration index incubated for 24 hrs in presence of tobramycin by checkerboard assay; method in brief: as §1
[16] = system: Escherichia coli; assay: Synergistic antibacterial activity against Escherichia coli ATCC 25922 incubated for 24 hrs in presence of tetracycline by checkerboard assay; method in brief: as §1
[17] = system: Klebsiella pneumoniae; assay: Synergistic antibacterial activity against Klebsiella pneumoniae ATCC BAA-1705 fractional inhibitory concentration index incubated for 24 hrs in presence of levofloxacin by checkerboard assay; method in brief: as §1
[18] = system: Klebsiella pneumoniae; assay: Synergistic antibacterial activity against Klebsiella pneumoniae ATCC BAA-1705 fractional inhibitory concentration index incubated for 24 hrs in presence of clindamycin by checkerboard assay; method in brief: as §1
[19] = system: Staphylococcus aureus; assay: Synergistic antibacterial activity against methicillin resistant Staphylococcus aureus ATCC BAA-1556 fractional inhibitory concentration index incubated for 24 hrs in presence of vancomycin by checkerboard assay; method in brief: as §2
[20] = system: Staphylococcus aureus; assay: Synergistic antibacterial activity against methicillin resistant Staphylococcus aureus ATCC BAA-1556 fractional inhibitory concentration incubated for 24 hrs in presence of vancomycin by checkerboard assay; method in brief: as §2
[21] = system: Escherichia coli; assay: Synergistic antibacterial activity against Escherichia coli ATCC 25922 fractional inhibitory concentration incubated for 24 hrs in presence of vancomycin by checkerboard assay; method in brief: as §1
[22] = system: Pseudomonas aeruginosa; assay: Synergistic antibacterial activity against Pseudomonas aeruginosa ATCC […] fractional inhibitory concentration incubated for 24 hrs in presence of meropenem by checkerboard assay
[23] = system: Klebsiella pneumoniae; assay: Synergistic antibacterial activity against Klebsiella pneumoniae ATCC BAA-1705 assessed as fractional inhibitory concentration index incubated for 24 hrs in presence of tetracycline by checkerboard assay; method in brief: as §1
[24] = system: Pseudomonas aeruginosa; assay: Synergistic antibacterial activity against Pseudomonas aeruginosa ATCC […] assessed as fractional inhibitory concentration incubated for 24 hrs in presence of tetracycline by checkerboard assay
[25] = system: Escherichia coli; assay: Synergistic antibacterial activity against Escherichia coli ATCC 25922 fractional inhibitory concentration index incubated for 24 hrs in presence of polymyxin B by checkerboard assay; method in brief: as §1
[26] = system: Staphylococcus aureus; assay: Synergistic antibacterial activity against methicillin resistant Staphylococcus aureus ATCC BAA-1556 assessed as fractional inhibitory concentration index incubated for 24 hrs in presence of tetracycline by checkerboard assay; method in brief: as §2
[27] = system: Staphylococcus aureus; assay: Synergistic antibacterial activity against methicillin resistant Staphylococcus aureus ATCC BAA-1556 assessed as fractional inhibitory concentration incubated for 24 hrs in presence of tetracycline by checkerboard assay; method in brief: as §2
[28] = system: Pseudomonas aeruginosa; assay: Synergistic antibacterial activity against Pseudomonas aeruginosa ATCC […] fractional inhibitory concentration incubated for 24 hrs in presence of metronidazole by checkerboard assay
[29] = system: Pseudomonas aeruginosa; assay: Synergistic antibacterial activity against Pseudomonas aeruginosa ATCC […] fractional inhibitory concentration index incubated for 24 hrs in presence of meropenem by checkerboard assay
[30] = system: Pseudomonas aeruginosa; assay: Synergistic antibacterial activity against Pseudomonas aeruginosa ATCC […] fractional inhibitory concentration index incubated for 24 hrs in presence of levofloxacin by checkerboard assay
[31] = system: Pseudomonas aeruginosa; assay: Synergistic antibacterial activity against Pseudomonas aeruginosa ATCC […] fractional inhibitory concentration index incubated for 24 hrs in presence of Ciprofloxacin by checkerboard assay
[32] = system: Klebsiella pneumoniae; assay: Synergistic antibacterial activity against Klebsiella pneumoniae ATCC BAA-1705 fractional inhibitory concentration index incubated for 24 hrs in presence of polymyxin B by checkerboard assay
[33] = system: Pseudomonas aeruginosa; assay: Synergistic antibacterial activity against Pseudomonas aeruginosa ATCC […] fractional inhibitory concentration incubated for 24 hrs in presence of daptomycin by checkerboard assay
[34] = system: Klebsiella pneumoniae; assay: Synergistic antibacterial activity against Klebsiella pneumoniae ATCC BAA-1705 fractional inhibitory concentration incubated for 24 hrs in presence of Ciprofloxacin by checkerboard assay; method in brief: as §1
[35] = system: Pseudomonas aeruginosa; assay: Synergistic antibacterial activity against Pseudomonas aeruginosa ATCC […] incubated for 24 hrs in presence of Ciprofloxacin by checkerboard assay

| SMILES | FIC [1] | fractional inhibitory concentration index (FICI) [2] | FIC [3] | fractional inhibitory concentration index (FICI) [4] | MIC [5] [µg/mL] | MIC [6] [µg/mL] | fractional inhibitory concentration index (FICI) [7] | MIC [8] [µg/mL] | FIC [9] | FIC [10] | fractional inhibitory concentration index (FICI) [11] | FIC [12] | FIC [13] | FIC [14] | fractional inhibitory concentration index (FICI) [15] | MIC [16] [µg/mL] | fractional inhibitory concentration index (FICI) [17] | fractional inhibitory concentration index (FICI) [18] | fractional inhibitory concentration index (FICI) [19] | FIC [20] | also measured |
| --- | --- | --- | --- | --- | --- | --- | --- | --- | --- | --- | --- | --- | --- | --- | --- | --- | --- | --- | --- | --- | --- |
| N=C(N)NCCC[C@@H]1NC(=O)[C@H](CCCNC(=N)N)NC(=O)[C@H](CCCNC(=N)N)NC(=O)[C@H](Cc2c[nH]c3ccccc23)NC(=O)[C@H](Cc2c[nH]c3ccccc23)NC(=O)[C@H](Cc2c[nH]c3ccccc23)NC(=O)[C@H](Cc2c[nH]c3ccccc23)NC(=O)[C@H](CCCNC(=N)N)NC(=O)[C@H](CCCNC(=N)N)NC1=O | 0.125 | 0.375 | 0.016 | 0.625 | 0.0625 | 0.125 | 0.375 | 0.125 | 0.0039 | 0.063 | 0.266 | 0.25 | 0.063 | 0.0156 | 0.375 | 1 | 0.375 | 0.254 | 0.75 | 0.5 | FIC [21]: 0.0313; FIC [22]: 0.125; fractional inhibitory concentration index (FICI) [23]: 0.375; FIC [24]: 0.125; fractional inhibitory concentration index (FICI) [25]: 0.375; fractional inhibitory concentration index (FICI) [26]: 0.5; FIC [27]: 0.25; FIC [28]: 0.25; fractional inhibitory concentration index (FICI) [29]: 0.375; fractional inhibitory concentration index (FICI) [30]: 0.375; fractional inhibitory concentration index (FICI) [31]: 0.5; fractional inhibitory concentration index (FICI) [32]: 0.375; FIC [33]: 0.063; FIC [34]: 0.0625; MIC [35]: 0.125 µg/mL |
| N=C(N)NCCC[C@@H]1NC(=O)[C@H](CCCNC(=N)N)NC(=O)[C@H](CCCNC(=N)N)NC(=O)[C@H](CCCNC(=N)N)NC(=O)[C@H](Cc2c[nH]c3ccccc23)NC(=O)[C@H](Cc2c[nH]c3ccccc23)NC(=O)[C@H](Cc2c[nH]c3ccccc23)NC(=O)[C@H](Cc2c[nH]c3ccccc23)NC(=O)[C@H](CCCNC(=N)N)NC(=O)[C@H](CCCNC(=N)N)NC1=O (cyclo(RRRRRRWWWW)) | 0.063 | 0.5 | 0.016 | 0.75 | 0.0625 | 0.031 | 0.313 | 0.25 | 0.016 | 0.063 | 0.516 | 0.25 | 0.063 | 0.125 | 0.5 | 0.5 | 0.375 | 0.266 | 0.5 | 0.25 | FIC [21]: 0.063; FIC [22]: 0.25; fractional inhibitory concentration index (FICI) [23]: 0.375; FIC [24]: 0.25; fractional inhibitory concentration index (FICI) [25]: 0.313; fractional inhibitory concentration index (FICI) [26]: 0.5; FIC [27]: 0.25; FIC [28]: 0.125; fractional inhibitory concentration index (FICI) [29]: 0.5; fractional inhibitory concentration index (FICI) [30]: 0.375; fractional inhibitory concentration index (FICI) [31]: 0.5; fractional inhibitory concentration index (FICI) [32]: 0.281; FIC [33]: 0.0156; FIC [34]: 0.0625; MIC [35]: 0.125 µg/mL |
